From paper PMC5553891 (Neurochemistry international, 2013)
Where two headings read alike, the source gives them in different places.

Assays:
dSERT [1] = target: T1, dSERT (Drosophila melanogaster, UniProt P51905); experiment: two-electrode voltage clamp of 5-HT-induced current in Xenopus oocytes; assay type: cell-based; settings: 10 μM 5-HT, ND96, −50 mV, room temperature
T1 sequence (P51905 1-622): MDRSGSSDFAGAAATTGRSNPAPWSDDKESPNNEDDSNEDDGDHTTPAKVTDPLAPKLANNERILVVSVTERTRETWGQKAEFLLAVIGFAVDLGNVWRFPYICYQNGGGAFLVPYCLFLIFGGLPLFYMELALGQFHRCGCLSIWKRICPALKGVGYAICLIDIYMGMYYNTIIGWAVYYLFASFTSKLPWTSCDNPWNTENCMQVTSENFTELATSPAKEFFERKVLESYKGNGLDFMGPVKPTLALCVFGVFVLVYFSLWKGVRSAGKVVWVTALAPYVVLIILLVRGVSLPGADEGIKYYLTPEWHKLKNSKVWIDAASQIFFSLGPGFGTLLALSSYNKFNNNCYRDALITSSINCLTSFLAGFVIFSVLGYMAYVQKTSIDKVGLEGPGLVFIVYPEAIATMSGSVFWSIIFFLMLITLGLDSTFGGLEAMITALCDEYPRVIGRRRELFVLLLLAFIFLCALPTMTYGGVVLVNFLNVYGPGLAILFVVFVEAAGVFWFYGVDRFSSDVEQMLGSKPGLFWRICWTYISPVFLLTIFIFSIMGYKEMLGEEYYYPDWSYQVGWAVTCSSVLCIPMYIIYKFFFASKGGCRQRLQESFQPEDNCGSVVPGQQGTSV

dSERT [2] = target: T1, dSERT; experiment: inhibition of [3H]5-HT uptake in Xenopus oocytes; assay type: cell-based
Procedure, shortened: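 Xenopus oocytes: defolliculated in collagenase A, kept at 18°C in supplemented ND96, injected with 50 ng dSERT cRNA, used 2–4 days later. Uptake ran 20 min in ND96 with 200 nM [3H]5-HT plus increasing competitor. Stopped by removal and six ND96 washes; SDS-solubilised at 60°C, 2 h; scintillation counted. Uninjected same-batch oocytes subtracted; normalised to no-drug control; one-site competition fit.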

[3] = read-out: Ki (μM ± SEM) / dSERT, 200 nM [3H]5-HT, 20 min, ND96

CCN(CC)Cc1cc(Nc2ccnc3cc(Cl)ccc23)ccc1O [Amodiaquin]
% inhibition of I5HT at 100 μM (dSERT [1]): amodiaquin, which did not impact 5-HT uptake, was as affective as quinine

C=C[C@H]1CN2CC[C@H]1C[C@H]2[C@H](O)c1ccnc2ccccc12 [Cinchonidine]
Ki (dSERT [2]; [3]): 330 ± 19 µM

C=C[C@H]1C[N@@]2CC[C@H]1C[C@@H]2[C@@H](O)c1ccnc2ccccc12 [Cinchonine]
Ki (dSERT [2]; [3]): 6.4 ± 0.05 µM

C=C[C@H]1C[N@@]2CC[C@H]1C[C@H]2[C@H](O)c1ccnc2ccc(OC)cc12 [Quinine]
Ki (dSERT [2]): 102 ± 24 µM

C=C[C@H]1C[N@@]2CC[C@H]1C[C@@H]2[C@@H](O)c1ccnc2ccc(OC)cc12 [Quinidine]
Ki (dSERT [2]): 1.8 ± 0.11 µM

CCN(CC)CCCC(C)Nc1ccnc2cc(Cl)ccc12 (stereo not shown) [Chloroquine]
% inhibition of I5HT at 100 μM (dSERT [1]): quinidine > cinchonine > quinacrine > chloroquine > quinine = amodiaquin = cinchonidine

CCN(CC)CCCC(C)Nc1c2ccc(Cl)cc2nc2ccc(OC)cc12 (stereo not shown) [quinacrine]
% inhibition of I5HT at 100 μM (dSERT [1]): quinidine > cinchonine > quinacrine > chloroquine > quinine = amodiaquin = cinchonidine
